# A selection: hits, their analogues and other compounds. The true share with any hit is near 5.4%.
# PLAP activator = activators of human placental alkaline phosphatase; purified PLAP enzyme, luminescent substrate read-out; stronger effect = higher value; activation fold at 20 µM; 1.2% of 96,000 active; in the data active = activation fold above about 2
# Target sequence (P05187 whole entry, looked up): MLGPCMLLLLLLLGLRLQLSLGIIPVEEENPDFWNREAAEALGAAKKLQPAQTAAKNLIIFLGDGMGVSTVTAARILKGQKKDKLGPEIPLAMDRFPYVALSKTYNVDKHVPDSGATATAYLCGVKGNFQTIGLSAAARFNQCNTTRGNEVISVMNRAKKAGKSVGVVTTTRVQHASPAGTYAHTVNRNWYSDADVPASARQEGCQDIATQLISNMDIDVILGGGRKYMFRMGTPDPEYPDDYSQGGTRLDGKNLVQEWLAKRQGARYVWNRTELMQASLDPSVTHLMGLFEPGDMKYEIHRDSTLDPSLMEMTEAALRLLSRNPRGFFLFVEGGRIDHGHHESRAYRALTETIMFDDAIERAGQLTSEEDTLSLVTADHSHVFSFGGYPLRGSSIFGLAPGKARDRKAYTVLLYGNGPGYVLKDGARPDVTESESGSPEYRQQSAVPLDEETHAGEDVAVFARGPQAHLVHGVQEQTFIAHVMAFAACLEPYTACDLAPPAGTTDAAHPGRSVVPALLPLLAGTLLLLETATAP
# E coli WT exp = E. coli BW25113 growth inhibition, expanded screen; OD600 absorbance; growth inhibition, % at 100 µM; 0.15% of 98,000 active; AID 710;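 active = growth inhibition above about 50% at one test dose, limit read from the data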;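 note: growth measured after 20 h incubation at 37 °C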
# HePTP inhibitor = blocks human HePTP tyrosine phosphatase; recombinant HePTP phosphatase activity, OD absorbance; AID 521; 0.64% of 110,000 active; inhibition, % at 20 µM; in the data active = inhibition above about 50%
# PostGolgi yeast = growth inhibition of a yeast mutant, post-Golgi transport screen; inhibition, % at 10 µM; post-Golgi transport phenotypic cell assay; AID 739; 0.9% of 98,000 active;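 note: yeast cells grown in 1536-well plates; yeast grown about 18 h at 30C before absorbance read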
# PostGolgi ctrl = inhibits growth of the yeast control strain | efflux-deficient yeast background strain, growth absorbance A615, 16 h | inhibition, % at 10 µM | 5% of 98,000 active | AID 738
# tolC growth inh = E. coli tolC mutant growth inhibition. AID 573. 2.2% of 65,000 active. E. coli BW25113 tolC mutant growth, OD615. growth inhibition, % at 10 µM (by protocol);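 active = growth inhibition at or above a cutoff equal to the mean over every tested compound plus 3 SD, cut at about 60% in these data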;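 note: growth measured after 20 h incubation at 37 °C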
#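 Test system: tolC-deleted E. coli BW25113 | Medium: LB with kanamycin 50 µg/mL | Compound dosing: Single concentration, 10 µM final per compound | Schedule: 37 °C, 20 h exposure | Measured by: OD at 615 nm | Evaluation: Percent growth inhibition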
# Hits are given with their value; n = inactive; x = no result given; ! = not active in a repeat. Cut-off read from the data, not from the text of the source, unless noted: active = inhibition above about 30%; inactive = the rest.
SMILES,PLAP activator,E coli WT exp,HePTP inhibitor,PostGolgi yeast,PostGolgi ctrl,tolC growth inh
CCOc1ccccc1N(CC(=O)Nc1ccc2c(c1)OCO2)S(C)(=O)=O,n,n,n,n,n,n
Cc1ccc2nc(/C(C#N)=C\c3ccc([N+](=O)[O-])o3)[nH]c2c1,n,n,n,103,99,x
COc1ccc(C)cc1NC(=O)CN1CCN(S(=O)(=O)c2ccc(F)cc2)CC1,n,n,n,n,31,n
C=CCOc1ccc(/C=C2/C(=O)NN(c3ccc(C(=O)OCC)cc3)C2=O)cc1OC,x,x,60,x,x,x
O=C(OCc1ccccc1)C1CCCN1C(=O)c1cccs1 (stereo unspecified),n,n,n,n,n,n
Cc1cc(C)n(CCOc2ccc(Cl)cc2Cl)n1,n,n,n,n,35,n
COc1ccc(-c2nc(N)nc(C)c2Oc2ccccc2Br)c(O)c1,n,n,n,56.3,79.3,n
COCCNS(=O)(=O)c1ccc2c(c1)oc(=O)c1cc(S(=O)(=O)NCCOC)ccc12,n,n,n,n,n,n
Cc1cccnc1NCc1ccc(O)c2ncccc12,2.6,n,n,n,n,n
Cc1occc1C(=O)N/N=C/c1ccc(O)cc1O,x,x,n,x,x,x
CC(=O)N1c2c(cc(Br)cc2S(=O)(=O)NCc2cccnc2)CC1C (stereo unspecified),n,n,n,n,n,n
N#C/C(=C\c1ccc[nH]1)C(=O)NC1CC1,n,n,x,n,n,x
COc1cccc(-n2cnnn2)c1,n,n,x,n,n,x
CN(C)/C=C1\N=C(c2cccc(Cl)c2)OC1=O,x,x,n,x,x,x
Cc1ccc(-c2nc(Nc3ccccc3)n[nH]2)cc1,n,n,n,n,n,n
N#C/C(=C\c1ccc(Sc2ccccc2)o1)c1ccccc1,x,x,n,x,x,x
CCn1cc(C(=O)Nc2nncs2)c(=O)c2cc(F)c(N3CCN(C(=O)c4ccco4)CC3)cc21,x,x,n,x,x,100
CCCOc1ccc(C(=O)NCc2cccnc2)cc1,n,n,n,n,32.2,n
CCC1=NN2C(=N)/C(=C/c3ccc(-c4ccc([N+](=O)[O-])cc4OC)o3)C(=O)N=C2S1,x,x,n,x,x,x
Clc1cc(Br)ccc1OCCOCCOc1cccc2cccnc12,n,n,x,n,60,x
CCOC(=O)C1CCN(C(c2cccc(F)c2)c2sc3nc(C)nn3c2O)CC1 (stereo unspecified),x,n,n,n,37,n
Cc1cc(C(F)F)n2ncc(C(=O)NCCc3ccccc3Cl)c2n1,n,n,x,n,n,x
COc1cccc2c1OC[C@@H](CO)[C@H]2N(C)C(=O)Nc1ccccc1,n,n,x,n,n,x
NC(=O)c1c(NC(=O)c2ccc(S(=O)(=O)N3CCCCC3)cc2)sc2c1CCCC2,x,x,n,x,x,x
Cc1nc2ncnn2c(N2CCN(c3cccc(C(F)(F)F)c3)CC2)c1C,2,n,n,n,n,n
SMILES,PLAP activator,E coli WT exp,HePTP inhibitor,PostGolgi yeast,PostGolgi ctrl,tolC growth inh
CCC1(C(=O)O)NC(c2cc(OC)ccc2O)C2C(=O)N(Cc3ccccc3)C(=O)C21 (stereo unspecified),n,n,n,n,n,n
CC(=O)c1sc(NC(=O)C2(F)C(F)(F)C(F)(F)C(F)(F)C(F)(F)C2(F)F)nc1C,n,n,n,n,n,100
COc1ccc(C2c3c(n[nH]c3C)CC(C)(O)C2C(C)=O)cc1OC (stereo unspecified),n,n,n,n,n,n
Cc1cc(C)n(-c2nc(Nc3ccccc3C)nc(-n3nc(C)cc3C)n2)n1,n,n,x,n,53,x
COc1ccc(Cn2c(=O)oc3ccc(C)cc32)cc1OC,n,n,n,n,n,n
Cn1ncc(C#N)c1/N=C/N(Cc1ccccc1)Cc1ccccc1,n,n,n,n,35,99
Cc1ccc(NC(=O)C(=S)NCc2ccco2)cc1,n,n,x,n,n,x
COCCNC(=O)c1ccc(CN(c2cccc(Cl)c2)S(=O)(=O)c2ccc(C)cc2)cc1,x,x,n,x,x,x
Cc1cc(/C=N/n2cnnc2)c(C)n1-c1ccc(OCc2ccccc2F)cc1,n,n,n,n,65,n
CCOc1ccc2[nH]cc(C(=O)N3CCN(CC)CC3)c(=O)c2c1,n,n,n,n,n,n
Nc1nc(N)nc(-c2ccc(Oc3ccccc3)cc2)n1,n,n,x,n,n,x
CN(C)S(=O)(=O)c1ccc(C(=O)Nc2ccccc2OC(F)(F)C(F)F)cc1,n,n,n,n,n,n
COc1ccc(C(=O)O/N=C(\N)Cc2ccc(Cl)cc2)cc1OC,n,n,x,n,n,x
CN(c1cccc(NC(=O)Nc2cccc(Cl)c2)c1)S(C)(=O)=O,n,n,n,n,n,61.3
Cc1cc(NS(=O)(=O)c2ccc(NC(=O)c3cc(-c4cccnc4)nc4ccc(Cl)cc34)cc2)no1,n,n,x,n,35,x
O=C1Nc2cccnc2Sc2ccccc21,n,n,n,n,n,n
O=C(O)CCN1C(=O)/C(=C/c2ccc(-c3ccc(Cl)cc3)o2)SC1=S,x,x,102,x,x,x
CC1CCCN(Cc2cnc(Cl)s2)C1 (stereo unspecified),n,n,x,n,41,x
COc1ccc(S(=O)(=O)Cc2ccc(C(=O)N3CCN(c4ncccn4)CC3)o2)cc1,x,x,n,x,x,n
COc1ccc(S(=O)(=O)Cc2ccc(C(=O)N3CCN(c4cccc(C)c4C)CC3)o2)cc1,n,n,n,n,35,n
Cc1cc2c(cc1C)CSC(c1ccccc1O)SC2,n,n,x,n,31,x
O=C(Nc1ccccc1O)c1ccccc1O,n,63,n,n,n,n
COc1ccc(CSC(=N)N)cc1[N+](=O)[O-],2.7,n,x,n,n,x
CCCn1c(CN(C)Cc2ccccc2)nc2c1c(=O)n(C)c(=O)n2C,x,x,x,x,x,n
O=c1c2c3c(sc2ncn1/N=C/c1cc([N+](=O)[O-])ccc1O)CCCC3,x,x,n,x,x,x
SMILES,PLAP activator,E coli WT exp,HePTP inhibitor,PostGolgi yeast,PostGolgi ctrl,tolC growth inh
CCc1ccc(NC(=O)c2ccc3ncsc3c2)cc1,n,n,x,n,71,x
Cc1nnc(C)n1/N=C/c1cc(Br)ccc1O,n,n,n,n,n,n
Cc1ccc(-c2cc(-c3ccccc3)c3c(N)c(S(C)(=O)=O)sc3n2)cc1,n,n,x,n,31,x
Cc1ccc(S(=O)(=O)Nc2cc(C(=O)Nc3cc(C)cc(C)c3)ccc2Cl)cc1,n,n,x,n,37,x
O=C(NCc1ccco1)c1ccc(Cn2c(=O)c3sccc3n(Cc3cccc(F)c3)c2=O)cc1,n,n,x,n,38,x
Cc1cc(C)cc(Nc2cc(=O)n(C3CCCCC3)c(=O)[nH]2)c1,n,n,n,n,n,83
COc1cc(NS(=O)(=O)c2ccc(Br)cc2)c(OC)cc1NC(=O)c1ccco1,n,n,n,n,n,76
CCN(CC)CCNc1c2c(c(C#N)c3nc4ccccc4n13)CCCC2,n,n,x,n,45.7,x
COc1ccc(C)cc1NC(=O)/C=C/c1ccccc1,x,x,n,x,x,x
NS(=O)(=O)c1ccc(CCNc2ccc(C(F)(F)F)cc2[N+](=O)[O-])cc1,x,x,n,x,x,x
O=C(CN1CCC(O)(c2ccc3c(c2)OCO3)CC1)N1CCOCC1,n,n,n,n,n,n
CC(C)CCn1c(Cl)nc2c1c(=O)n(C)c(=O)n2C,n,n,n,n,n,n
